Source: PubChem (several laboratories)
PAFAH2 inh: inhibitors of human PAFAH2; recombinant PAFAH2, FP-rhodamine activity probe, fluorescence polarization; inhibition, % at 3.39 µM; 0.99% of 340,000 active; AID 492956;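 active = inhibition above the mean over all tested compounds plus 3 SD, cut at about 30% in these data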;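 also: inhibitors block probe labeling of enzyme so polarization drops; 0% = enzyme with DMSO and 100% = wells lacking PAFAH2 protein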
PAFAH1B3 FP inh: inhibitors of human PAFAH1B3. 0.28% of 340,000 active. Q15102. recombinant PAFAH1B3, FP-rhodamine probe, fluorescence polarization. inhibition, % at 3.39 µM;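 active = inhibition above the screen-wide average of all tested compounds plus 3 SD, cut at about 25% in these data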;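 also: 0% = enzyme with DMSO only and 100% = wells lacking PAFAH1B3 protein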
Target sequence (Q15102 whole entry, looked up): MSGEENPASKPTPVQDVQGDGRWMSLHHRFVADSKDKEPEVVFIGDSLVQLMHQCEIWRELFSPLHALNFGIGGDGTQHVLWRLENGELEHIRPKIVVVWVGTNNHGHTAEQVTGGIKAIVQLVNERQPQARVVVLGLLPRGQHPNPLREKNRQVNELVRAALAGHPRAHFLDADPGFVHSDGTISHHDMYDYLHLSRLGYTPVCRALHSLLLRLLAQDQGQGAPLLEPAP
GRIN3A LBD mod: modulators (binders) of human NR3A ligand-binding domain; NR3A LBD differential scanning fluorimetry, Tm shift; 0% = protein alone, 100% = glycine-bound protein; Tm shift relative to glycine control, % at 25 µM; 2.5% of 340,000 active; AID 1259313;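 active = melting temperature shift of at least 10% of the positive control shift, at one fixed dose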
pPAFAH inh: inhibitors of human plasma PAF acetylhydrolase (pPAFAH); recombinant pPAFAH, FP-rhodamine probe fluorescence polarization; inhibition, % at 3.39 µM; 1.5% of 330,000 active; AID 463082;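 active = inhibition above the mean inhibition across the screen plus 3 SD, cut at about 25% in these data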;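 also: inhibitors block binding of the rhodamine activity-based probe so polarization drops; 0% = enzyme with DMSO and 100% = wells lacking pPAFAH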
PAFAH1B2 inh: PAFAH1B2 (human) inhibition | 1.2% of 340,000 active | AID 492953 | P68402 | inhibition, % at 3.39 µM | recombinant PAFAH1B2, FP-rhodamine activity probe, fluorescence polarization;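 active = inhibition above the mean of all tested compounds plus 3 SD, cut at about 24% in these data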;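 also: 0% = enzyme with DMSO and 100% = wells lacking PAFAH1B2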
UCH37 inh: blocks the human deubiquitinase UCH37 | purified proteasome/UCH37, Ub-AMC cleavage fluorescence | inhibition, % (test concentration not listed) | 0.33% of 330,000 active | AID 588478;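 active = mean inhibition over replicate wells above about 20%, limit read from the data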;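 also: 0% = compound-free wells with enzyme and 100% = wells lacking proteasome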
Target sequence (Q9Y5K5 whole entry, looked up): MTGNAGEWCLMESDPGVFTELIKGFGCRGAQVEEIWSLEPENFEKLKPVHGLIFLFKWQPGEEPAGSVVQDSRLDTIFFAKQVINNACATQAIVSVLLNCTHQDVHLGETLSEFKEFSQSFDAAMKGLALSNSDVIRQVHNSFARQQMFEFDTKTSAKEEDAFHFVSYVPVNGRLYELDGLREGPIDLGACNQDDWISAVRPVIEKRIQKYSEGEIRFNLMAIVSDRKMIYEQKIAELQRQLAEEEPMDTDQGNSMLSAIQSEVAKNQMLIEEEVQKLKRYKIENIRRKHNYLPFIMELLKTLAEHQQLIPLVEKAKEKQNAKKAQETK
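Test system – human UCH37 enzyme supplied as purified proteasome complex · Incubation – 30 min preincubation with enzyme, 25 min cleavage at room temperature · Detection – AMC fluorescence from Ub-AMC cleavage, excitation 355 nm, emission 460 nm · Benchmarks – no-proteasome wells (full inhibition) and compound-free wells (no inhibition)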
Active calls of the source: *; / = not tested or not shown. Compounds with a hit are over-represented: about 4.8% of the library has one in this group of screens.

SMILES	PAFAH2 inh	PAFAH1B3 FP inh	GRIN3A LBD mod	pPAFAH inh	PAFAH1B2 inh	UCH37 inh
O=C(COC(=O)CNC(=O)c1ccccc1)Nc1ccc(Cl)cn1	-2.9	5.9	-1.0	-3.5	0.8	2.0
CCOC(=O)CSc1nc2c(sc(=S)n2-c2ccccc2OC)c(=O)n1Cc1ccco1	-3.4	-3.6	18.5*	-0.2	3.5	3.4
CC1(C)Cc2ccccc2C2=C(C(=O)N3CCCCCC3)C(=O)C(=O)N21	0.7	-0.4	0.0	1.0	61.4*	12.3
COC(=O)c1c(NC(=O)COC(=O)CCNS(=O)(=O)c2ccccc2)sc(C)c1C	9.1	1.8	-4.2	26.3*	3.2	0.5
O=C(NN=Cc1cccc(Oc2ccccc2)c1)c1ccccc1Br	/	/	/	/	/	6.1
CCOc1ccc(NC(=O)C23CC4CC(C2)CC(c2ccccc2)(C4)C3)cc1	4.9	8.0	-1.0	3.9	26.7*	-5.5
CCOc1ccc(S(=O)(=O)NCCC(=O)OCC(=O)NC(=O)c2cccn2C)cc1	1.9	9.6	1.1	25.3*	-0.1	-0.3
O=[N+]([O-])c1ccccc1S(=O)(=O)Nc1nc2ccccc2s1	17.3	-4.3	-13.8	3.3	4.5	2.3
NC(=O)NC(=O)COC(=O)c1ccccc1Oc1ccccc1	-6.4	-0.4	11.0*	5.0	1.4	3.3
CCCCCCC1CC(CCc2nc(=S)[nH][nH]2)C(=O)O1 (stereo not given)	-2.0	13.8	-8.2	5.4	8.3	0.9
CC(C)C1Nc2ccc(S(N)(=O)=O)cc2C2C=CCC21 (stereo not given)	5.2	7.7	1.8	8.7	32.5*	3.5
Cc1ccc(/C=N/NC(=O)c2nnn(-c3nonc3N)c2CSc2ccc(Cl)cc2)cc1	-3.7	9.3	26.3*	3.6	0.4	/
CC(=O)N1CCN(c2ccc(NCc3ccccc3)cc2)CC1	-4.0	-0.2	0.2	32.2*	5.7	2.8
COc1cccc(-c2c(C(=O)NN=C(C)c3cccs3)nnn2-c2nonc2N)c1	/	/	/	/	/	3.5
C/C(=N\NC(=O)c1cc(-c2cccc([N+](=O)[O-])c2)n[nH]1)c1ccc(F)cc1	/	/	62.6*	4.0	/	/
COc1c([N+](=O)[O-])c(=O)oc2ccccc12	-3.8	7.2	12.6*	-5.9	1.3	5.9
Cc1cc(Nc2ccc([N+](=O)[O-])cc2)nc2ccccc12	-17.8	-17.4	39.3*	-2.2	-6.6	1.4
Cc1cc(NC(=O)COC(=O)CSCc2ccc(Cl)c(Cl)c2)no1	6.8	4.8	-9.5	31.1*	-0.5	0.5
CC(=O)c1ccc(O)c(CC=C(C)C)c1	0.2	1.5	-1.8	-0.2	4.1	2.5
C/C(=N/NC(=O)c1cc(-c2cccc([N+](=O)[O-])c2)n[nH]1)c1cccc(O)c1	-0.8	2.4	10.5*	3.8	-0.1	/
COc1ccc(CNC(=O)COC(=O)c2ccccc2C(=O)c2ccccc2)cc1	-6.1	5.7	-0.9	3.9	0.6	1.6
COc1ccc(C(=O)Oc2cccc(C=NNC(N)=S)c2)cc1	/	/	/	/	/	1.3
CCOc1cc(CNCCO)cc(Br)c1OCc1ccccc1Cl	-3.7	8.1	-2.8	15.8	-1.4	8.1
FC(F)Sc1ccc(NC(=S)NCC2CCCCC2)cc1	-1.4	4.4	30.6*	3.5	2.5	2.7
Cc1ccc2cc(CCNS(=O)(=O)c3ccc(F)cc3)c(=O)[nH]c2c1	12.1	5.8	1.6	-2.0	11.6	4.4
SMILES	PAFAH2 inh	PAFAH1B3 FP inh	GRIN3A LBD mod	pPAFAH inh	PAFAH1B2 inh	UCH37 inh
CCOc1ccc(S(=O)(=O)Nc2cc(Sc3ncn[nH]3)c3oc(=O)sc3c2)cc1	/	/	/	32.8*	/	0.1
Cc1c(C(=O)OCC(=O)Nc2cccc(S(N)(=O)=O)c2)oc2c1ccc1ccccc12	-23.9	-3.0	14.7*	-9.4	0.5	-42.9
Cc1nnc(NC(=O)C23CC4CC(C)(CC(C)(C4)C2)C3)s1	-1.0	0.7	-0.7	-0.1	26.3*	/
CCCC(=NCC(=O)O)C1=C(O)C(C(=O)OC)C(C)(C)CC1=O (stereo not given)	-2.8	5.6	25.3*	0.5	2.9	-3.1
Cc1ccc(N2CCN(/N=C/c3ccncc3)CC2)cc1	-1.6	1.9	0.2	6.1	2.7	/
COc1cccc(C=Nn2c(COc3ccccc3)n[nH]c2=S)c1O	/	/	/	/	/	6.1
Cc1ccc(Cn2nnc(C(=O)Nc3cc(C)ccc3C)c2N)cc1	6.1	2.8	-15.6	2.8	0.4	-1.2
O=C(CCS(=O)(=O)c1ccc2c(c1)NC(=O)CS2)NCCc1ccccc1	3.3	7.8	-1.1	4.9	1.8	2.7
O=C(COC(=O)C12CC3CC(CC(Br)(C3)C1)C2)NNC(=O)c1ccccc1	2.7	5.0	-1.0	3.6	51.6*	5.4
CCC(C)C(NC(=O)OCc1ccccc1)C(=O)OCN1C(=O)c2ccccc2C1=O (stereo not given)	12.9	3.9	1.5	32.7*	-4.1	2.7
COc1ccc(C=NNc2ncccc2[N+](=O)[O-])c(OC)c1	/	/	/	/	/	15.2
Cc1cccc(NCC(=O)N/N=C/c2cccc(Br)c2)c1	10.3	3.1	-20.0	3.3	11.8	/
CCC(=O)Nc1ccc(C(C)=NNC(=O)c2c(-c3ccccc3Cl)noc2C)cc1	/	/	/	/	/	1.4
COc1cc(C=NNc2nncn2N=Cc2ccc(O)c(OC)c2)ccc1O	/	/	/	/	/	6.3
Cc1ccc(COC(=O)CN2C(=O)NC3(CCCCC3C)C2=O)cc1 (stereo not given)	-6.2	7.6	11.5*	/	-0.5	3.8
C[C@H](CO)N1C[C@H](C)[C@@H](CN(C)C(=O)Nc2ccc(C(F)(F)F)cc2)Oc2c(NC(=O)Nc3ccc4c(c3)OCO4)cccc2C1=O	-16.8	13.1	3.6	8.1	61.3*	3.6
COc1ccccc1N1CCN(C(=O)c2ccc3c(c2)NC(=O)C(CSCc2ccccc2C)N3)CC1 (stereo not given)	/	/	/	24.6*	/	/
Oc1ccc(N2CCN(CC(O)c3ccccc3)CC2)cc1 (stereo not given)	-0.7	9.8	32.3*	2.5	0.8	5.2
CC(=O)Nc1ccc(S(=O)(=O)N(C)CC(=O)OCC(=O)NNC(=O)c2ccccc2F)cc1	-4.3	-3.3	17.6*	2.3	1.0	-0.4
CCn1cc2nc(SCC(=O)Nc3ccc(OC)c(OC)c3)n(Cc3ccc(OC)cc3)c(=O)c2n1	1.2	12.5	13.9*	4.9	0.4	4.1
CN(CC(=O)NCc1ccc(F)cc1)CC(=O)Nc1ccc(Cl)c(C(F)(F)F)c1	-3.0	-2.1	-6.0	11.6	5.9	2.7
CCCC(=NNC(=O)CCC(=O)NCc1ccccc1)c1ccccc1	/	/	/	/	/	3.9
CN(C)CCO[C@@H](c1ccc(Cl)cc1)c1ccccn1	-2.2	4.8	-2.1	27.3*	-1.0	3.2
O=c1[nH]c(O)c(/C=C2\C=Nc3ccccc32)[nH]1	-2.4	11.3	31.2*	/	2.4	13.1
CN(C)c1cccc2c(C=NO)ccc(N(C)C)c12	/	/	/	/	/	0.0
COc1cccc(C(=O)COC(=O)C(C)N2C(=O)c3ccccc3C2=O)c1 (stereo not given)	-4.1	-0.8	13.7*	3.8	1.1	1.8
CCC(C)NS(=O)(=O)c1ccc(NC(=O)c2cccs2)cc1 (stereo not given)	0.5	12.8	-1.2	3.2	7.9	4.7
O=C(O)c1ccc(/C=N/Nc2nnnn2-c2ccccc2)cc1	-4.0	3.2	10.2*	-2.2	4.5	/
O=C(CO)NN=Cc1ccc(Cl)cc1	/	/	/	/	/	4.1
